According to ChEMBL document CHEMBL3784971, “Synthesis, characterization, antimicrobial and biofilm inhibitory studies of new esterquats” (Bioorg Med Chem Lett, 2016):

What was measured:
Staphylococcus aureus [1] = experiment: Antimicrobial activity against Staphylococcus aureus MTCC 96 assessed as growth inhibition after 24 hrs by agar well diffusion method; format: functional; settings: MTCC 96, 24 h
Bacillus subtilis [2] = experiment: Antimicrobial activity against Bacillus subtilis MTCC 121 assessed as growth inhibition after 24 hrs by agar well diffusion method; format: functional; settings: MTCC 121, 24 h
Staphylococcus aureus [3] = experiment: Antimicrobial activity against Staphylococcus aureus MLS16 MTCC 2940 assessed as growth inhibition after 24 hrs by agar well diffusion method; format: functional; settings: MLS16 MTCC 2940, 24 h
Micrococcus luteus [4] = experiment: Antimicrobial activity against Micrococcus luteus MTCC 2470 assessed as growth inhibition after 24 hrs by agar well diffusion method; format: functional; settings: MTCC 2470, 24 h
Raoultella planticola [5] = experiment: Antimicrobial activity against Klebsiella planticola MTCC 530 assessed as growth inhibition after 24 hrs by agar well diffusion method; format: functional; settings: MTCC 530, 24 h
Escherichia coli [6] = experiment: Antimicrobial activity against Escherichia coli MTCC 739 assessed as growth inhibition after 24 hrs by agar well diffusion method; format: functional; settings: MTCC 739, 24 h
Pseudomonas aeruginosa = experiment: Antimicrobial activity against Pseudomonas aeruginosa MTCC 2453 assessed as growth inhibition after 24 hrs by agar well diffusion method; format: functional; settings: MTCC 2453, 24 h
Candida albicans [7] = experiment: Antimicrobial activity against Candida albicans MTCC 3017 assessed as growth inhibition after 24 hrs by agar well diffusion method; format: functional; settings: MTCC 3017, 24 h
Staphylococcus aureus [8] = experiment: Bactericidal activity against Staphylococcus aureus MTCC 96 after 24 hrs by serial dilution method; format: functional; settings: MTCC 96, 24 h
Bacillus subtilis [9] = experiment: Bactericidal activity against Bacillus subtilis MTCC 121 after 24 hrs by serial dilution method; format: functional; settings: MTCC 121, 24 h
Staphylococcus aureus [10] = experiment: Bactericidal activity against Staphylococcus aureus MLS16 MTCC 2940 after 24 hrs by serial dilution method; format: functional; settings: MLS16 MTCC 2940, 24 h
Micrococcus luteus [11] = experiment: Bactericidal activity against Micrococcus luteus MTCC 2470 after 24 hrs by serial dilution method; format: functional; settings: MTCC 2470, 24 h
Raoultella planticola [12] = experiment: Bactericidal activity against Klebsiella planticola MTCC 530 after 24 hrs by serial dilution method; format: functional; settings: MTCC 530, 24 h
Escherichia coli [13] = experiment: Bactericidal activity against Escherichia coli MTCC 739 after 24 hrs by serial dilution method; format: functional; settings: MTCC 739, 24 h
Staphylococcus aureus [14] = experiment: Antibiofilm activity against Staphylococcus aureus MTCC 96 after 24 hrs by crystal violet staining based assay; format: functional, organism-based; settings: MTCC 96, 24 h
In short: (§1)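 Biofilm inhibition tested for amine esters and esterquats. IC50 values (µg/mL) are the mean of three determinations, with ciprofloxacin as reference.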

Staphylococcus aureus [15] = experiment: Antibiofilm activity against Staphylococcus aureus MLS16 MTCC 2940 after 24 hrs by crystal violet staining based assay; format: functional, organism-based; settings: MLS16 MTCC 2940, 24 h; in short: as §1
Micrococcus luteus [16] = experiment: Antibiofilm activity against Micrococcus luteus MTCC 2470 after 24 hrs by crystal violet staining based assay; format: functional, organism-based; settings: MTCC 2470, 24 h; in short: as §1
Candida albicans [17] = experiment: Antimicrobial activity against Candida albicans MTCC 183 assessed as growth inhibition after 24 hrs by agar well diffusion method; format: functional; settings: MTCC 183, 24 h
Candida albicans [18] = experiment: Antimicrobial activity against Candida albicans MTCC 227 assessed as growth inhibition after 24 hrs by agar well diffusion method; format: functional; settings: MTCC 227, 24 h
Candida albicans [19] = experiment: Antimicrobial activity against Candida albicans MTCC 854 assessed as growth inhibition after 24 hrs by agar well diffusion method; format: functional; settings: MTCC 854, 24 h
Candida albicans [20] = experiment: Antimicrobial activity against Candida albicans MTCC 1637 assessed as growth inhibition after 24 hrs by agar well diffusion method; format: functional; settings: MTCC 1637, 24 h
Candida albicans [21] = experiment: Antimicrobial activity against Candida albicans MTCC 3018 assessed as growth inhibition after 24 hrs by agar well diffusion method; format: functional; settings: MTCC 3018, 24 h
Candida albicans [22] = experiment: Antimicrobial activity against Candida albicans MTCC 3958 assessed as growth inhibition after 24 hrs by agar well diffusion method; format: functional; settings: MTCC 3958, 24 h
Candida albicans [23] = experiment: Antimicrobial activity against Candida albicans MTCC 4748 assessed as growth inhibition after 24 hrs by agar well diffusion method; format: functional; settings: MTCC 4748, 24 h
Candida albicans [24] = experiment: Antimicrobial activity against Candida albicans MTCC 7315 assessed as growth inhibition after 24 hrs by agar well diffusion method; format: functional; settings: MTCC 7315, 24 h
Candida parapsilosis [25] = experiment: Antimicrobial activity against Candida parapsilosis MTCC 1744 assessed as growth inhibition after 24 hrs by agar well diffusion method; format: functional; settings: Lodderomyces parapsilosis, MTCC 1744, 24 h
[Candida] aaseri [26] = Antimicrobial activity against Candida aaseri MTCC 1962 assessed as growth inhibition after 24 hrs by agar well diffusion method; format: functional; settings: Yamadazyma aaseri, MTCC 1962, 24 h
Nakaseomyces glabratus [27] = experiment: Antimicrobial activity against Candida glabrata MTCC 3019 assessed as growth inhibition after 24 hrs by agar well diffusion method; format: functional; settings: MTCC 3019, 24 h
Pichia kudriavzevii [28] = experiment: Antimicrobial activity against Candida krusei MTCC 3020 assessed as growth inhibition after 24 hrs by agar well diffusion method; format: functional; settings: MTCC 3020, 24 h
Pichia sporocuriosa [29] = experiment: Antimicrobial activity against Issatchenkia hanoiensis MTCC 4755 assessed as growth inhibition after 24 hrs by agar well diffusion method; format: functional; settings: MTCC 4755, 24 h
Candida albicans [30] = experiment: Fungicidal activity against Candida albicans MTCC 3017 after 24 hrs by serial dilution method; format: functional; settings: MTCC 3017, 24 h
Candida albicans [31] = experiment: Fungicidal activity against Candida albicans MTCC 183 after 24 hrs by serial dilution method; format: functional; settings: MTCC 183, 24 h
Candida albicans [32] = experiment: Fungicidal activity against Candida albicans MTCC 227 after 24 hrs by serial dilution method; format: functional; settings: MTCC 227, 24 h
Candida albicans [33] = experiment: Fungicidal activity against Candida albicans MTCC 854 after 24 hrs by serial dilution method; format: functional; settings: MTCC 854, 24 h
Candida albicans [34] = experiment: Fungicidal activity against Candida albicans MTCC 1637 after 24 hrs by serial dilution method; format: functional; settings: MTCC 1637, 24 h
Candida albicans [35] = experiment: Fungicidal activity against Candida albicans MTCC 3018 after 24 hrs by serial dilution method; format: functional; settings: MTCC 3018, 24 h
Candida albicans [36] = experiment: Fungicidal activity against Candida albicans MTCC 3958 after 24 hrs by serial dilution method; format: functional; settings: MTCC 3958, 24 h
Candida albicans [37] = experiment: Fungicidal activity against Candida albicans MTCC 4748 after 24 hrs by serial dilution method; format: functional; settings: MTCC 4748, 24 h
Candida albicans [38] = experiment: Fungicidal activity against Candida albicans MTCC 7315 after 24 hrs by serial dilution method; format: functional; settings: MTCC 7315, 24 h
Candida parapsilosis [39] = experiment: Fungicidal activity against Candida parapsilosis MTCC 1744 after 24 hrs by serial dilution method; format: functional; settings: Lodderomyces parapsilosis, MTCC 1744, 24 h
[Candida] aaseri [40] = Fungicidal activity against Candida aaseri MTCC 1962 after 24 hrs by serial dilution method; format: functional; settings: Yamadazyma aaseri, MTCC 1962, 24 h
Nakaseomyces glabratus [41] = experiment: Fungicidal activity against Candida glabrata MTCC 3019 after 24 hrs by serial dilution method; format: functional; settings: MTCC 3019, 24 h
Pichia kudriavzevii [42] = experiment: Fungicidal activity against Candida krusei MTCC 3020 after 24 hrs by serial dilution method; format: functional; settings: MTCC 3020, 24 h
Pichia sporocuriosa [43] = experiment: Fungicidal activity against Issatchenkia hanoiensis MTCC 4755 after 24 hrs by serial dilution method; format: functional; settings: MTCC 4755, 24 h
Bacillus subtilis [44] = experiment: Antibiofilm activity against Bacillus subtilis MTCC 121 after 24 hrs by crystal violet staining based assay; format: functional, organism-based; settings: MTCC 121, 24 h; in short: as §1

CCCCCCCCCCCC[N+](C)(CCCCCCCCCCC(=O)OC)CCCCCCCCCCC(=O)OC.[Cl-]
> 125 µg/mL: MIC (Staphylococcus aureus [1]) | MIC (Bacillus subtilis [2]) | MIC (Staphylococcus aureus [3]) | MIC (Micrococcus luteus [4]) | MIC (Raoultella planticola [5]) | MIC (Escherichia coli [6]) | MIC (Pseudomonas aeruginosa) | MIC (Candida albicans [7]) | MBC (Staphylococcus aureus [8]) | MBC (Bacillus subtilis [9]) | MBC (Staphylococcus aureus [10]) | MBC (Micrococcus luteus [11]) | MBC (Raoultella planticola [12]) | MBC (Escherichia coli [13])

COC(=O)CCCCCCCCCCN(C1CCCCC1)C1CCCCC1
62.5 µg/mL: MIC (Bacillus subtilis [2]) | MBC (Staphylococcus aureus [8])
21.3 µg/mL: IC50 (Staphylococcus aureus [14])
> 125 µg/mL: MIC (Raoultella planticola [5]) | MIC (Escherichia coli [6]) | MIC (Pseudomonas aeruginosa) | MIC (Candida albicans [7]) | MBC (Bacillus subtilis [9]) | MBC (Staphylococcus aureus [10]) | MBC (Raoultella planticola [12]) | MBC (Escherichia coli [13])
20.8 µg/mL: IC50 (Staphylococcus aureus [15])
19.9 µg/mL: IC50 (Micrococcus luteus [16])
15.6 µg/mL: MIC (Micrococcus luteus [4])
31.2 µg/mL: MIC (Staphylococcus aureus [1]) | MIC (Staphylococcus aureus [3]) | MBC (Micrococcus luteus [11])

CCCCCCCCCCCCN(CCCCCCCCCCC(=O)OC)CCCCCCCCCCC(=O)OC
> 125 µg/mL: MIC (Staphylococcus aureus [1]) | MIC (Bacillus subtilis [2]) | MIC (Staphylococcus aureus [3]) | MIC (Micrococcus luteus [4]) | MIC (Raoultella planticola [5]) | MIC (Escherichia coli [6]) | MIC (Pseudomonas aeruginosa) | MIC (Candida albicans [7]) | MBC (Staphylococcus aureus [8]) | MBC (Bacillus subtilis [9]) | MBC (Staphylococcus aureus [10]) | MBC (Micrococcus luteus [11]) | MBC (Raoultella planticola [12]) | MBC (Escherichia coli [13])

CCCCCCNCCCCCCCCCCC(=O)OC
3.9 µg/mL: MIC (Staphylococcus aureus [1]) | MIC (Staphylococcus aureus [3]) | IC50 (Staphylococcus aureus [15])
> 125 µg/mL: MIC (Raoultella planticola [5]) | MIC (Escherichia coli [6]) | MIC (Pseudomonas aeruginosa) | MBC (Raoultella planticola [12]) | MBC (Escherichia coli [13])
15.6 µg/mL: MIC (Micrococcus luteus [4]) | MIC (Candida albicans [7]) | MIC (Candida albicans [19]) | MIC (Candida albicans [20]) | MIC ([Candida] aaseri [26]) | MIC (Pichia kudriavzevii [28]) | MBC (Bacillus subtilis [9])
2.2 µg/mL: IC50 (Micrococcus luteus [16])
7.8 µg/mL: MIC (Bacillus subtilis [2]) | MBC (Staphylococcus aureus [8]) | MBC (Staphylococcus aureus [10])
31.2 µg/mL: MIC (Candida albicans [17]) | MIC (Candida albicans [18]) | MIC (Candida albicans [21]) | MIC (Candida albicans [22]) | MIC (Candida parapsilosis [25]) | MIC (Nakaseomyces glabratus [27]) | MIC (Pichia sporocuriosa [29]) | MBC (Micrococcus luteus [11]) | MFC (Candida albicans [30]) | MFC (Candida albicans [32]) | MFC (Candida albicans [33]) | MFC (Candida albicans [34]) | MFC ([Candida] aaseri [40]) | MFC (Nakaseomyces glabratus [41]) | MFC (Pichia kudriavzevii [42]) | MFC (Pichia sporocuriosa [43])
2.6 µg/mL: IC50 (Staphylococcus aureus [14])
62.5 µg/mL: MIC (Candida albicans [23]) | MIC (Candida albicans [24]) | MFC (Candida albicans [31]) | MFC (Candida albicans [35]) | MFC (Candida albicans [36]) | MFC (Candida albicans [37]) | MFC (Candida albicans [38]) | MFC (Candida parapsilosis [39])
4.2 µg/mL: IC50 (Bacillus subtilis [44])

CCCCCCCCCCCCCCCCCC[N+](C)(CCCCCCCCCCC(=O)OC)CCCCCCCCCCC(=O)OC.[Cl-]
> 125 µg/mL: MIC (Staphylococcus aureus [1]) | MIC (Bacillus subtilis [2]) | MIC (Staphylococcus aureus [3]) | MIC (Micrococcus luteus [4]) | MIC (Raoultella planticola [5]) | MIC (Escherichia coli [6]) | MIC (Pseudomonas aeruginosa) | MIC (Candida albicans [7]) | MBC (Staphylococcus aureus [8]) | MBC (Bacillus subtilis [9]) | MBC (Staphylococcus aureus [10]) | MBC (Micrococcus luteus [11]) | MBC (Raoultella planticola [12]) | MBC (Escherichia coli [13])

CCCCCCCCCCCCCCCCCCNCCCCCCCCCCC(=O)OC
> 125 µg/mL: MIC (Staphylococcus aureus [1]) | MIC (Bacillus subtilis [2]) | MIC (Staphylococcus aureus [3]) | MIC (Micrococcus luteus [4]) | MIC (Raoultella planticola [5]) | MIC (Escherichia coli [6]) | MIC (Pseudomonas aeruginosa) | MIC (Candida albicans [7]) | MBC (Staphylococcus aureus [8]) | MBC (Bacillus subtilis [9]) | MBC (Staphylococcus aureus [10]) | MBC (Micrococcus luteus [11]) | MBC (Raoultella planticola [12]) | MBC (Escherichia coli [13])
